# Data as given in PMC3483416 (Archives of biochemistry and biophysics, 2012).
# Where two headings read alike, the source gives them in different places.
# Tests used:
# ITC: binding = assay: ITC: binding
# In short: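 25 × 10 μl injections of 50 μM full-length BclXL into a cell of 2 mM TOCL/DHPC bicelles (1:4 molar ratio, stirred 2 h at 37 °C in buffer). 25 °C; 50 mM buffer (acetate pH 4 to CAPS pH 10) with 100 mM NaCl, 1 mM EDTA and 5 mM β-mercaptoethanol. Buffer-titration heats subtracted. Kd and ΔH from a one-site fit; TΔS = ΔH − ΔG. ≥3 repeats.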
# [1] = Analytical light scattering; format: physicochemical; conditions: for Mw (weighted-average molar mass): Superdex 200, 10°C; for P (population of species): integration of elution peak
# In short: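 Full-length His-tagged human BclXL, 50 μM starting concentration, run on Superdex 200 SEC at 1 ml/min and 10 °C in 50 mM buffer (pH 4–10) with 100 mM NaCl, 1 mM EDTA and 5 mM β-mercaptoethanol. Inline triple-angle SLS, 90° DLS and refractive-index concentration detection. Mw, Mn and Rg from Zimm treatment; Rh from autocorrelation fit. Errors one SD, ≥3 independent runs.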
# [2] = format: physicochemical; conditions: 50μM BclXL, 1°C/min
# Far-UV CD of BclXL = format: physicochemical; conditions: 5μM BclXL, 25°C
# In short: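 Far-UV spectra of 5 μM full-length human BclXL in 50 mM acetate (pH 4), phosphate (pH 6), Tris (pH 8) or CAPS (pH 10). 25 °C; 2-mm quartz cuvette; 190–250 nm; 2-nm slit; 10 nm/min scan. Buffer reference spectra subtracted. At least three repeats.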
# [3] = ANS fluorescence in the presence of BclXL; format: binding; conditions: for ANS fluorescence enhancement: 5μM BclXL, excess ANS, excitation 375nm, 25 °C
# In short: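 Full-length human BclXL (residues 1–233, N-His, E. coli-expressed, Ni-NTA purified) at 5 μM with excess ANS in 50 mM acetate pH 4, phosphate pH 6, Tris pH 8 or CAPS pH 10. 25 °C; excitation 375 nm; emission 400–600 nm; 2.5-nm bandwidths. ANS-alone background subtracted. Enhancement = (Φ−Φo)/Φo × 100%, where Φ is the integrated spectral area. At least three repeats.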
# [4] = Acrylamide quenching of BclXL intrinsic fluorescence; format: physicochemical; conditions: 5μM BclXL, excess acrylamide, 25 °C
# In short: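 Intrinsic fluorescence quenching: 5 μM His-tagged full-length human BclXL with excess acrylamide in 50 mM acetate (pH 4), phosphate (pH 6), Tris (pH 8) or CAPS (pH 10). 25 °C, 10-mm cuvette; excitation 290 nm; emission 300–500 nm; 2.5-nm bandwidths. […] Q = (Φo−Φ)/Φo × 100% from integrated spectral areas. At least three repeats.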
# Near-UV CD of BclXL = format: physicochemical; conditions: 30μM BclXL, 25°C
# In short: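 Near-UV spectra recorded on 30 μM His-tagged full-length human BclXL in 50 mM acetate pH 4, phosphate pH 6, Tris pH 8 or CAPS pH 10. 25 °C; 10-mm quartz cuvette; 260–340 nm; 2-nm slit; 10 nm/min. Spectra normalized against buffer references. At least three repeats.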
# [5] = Dimer, pH 6, ± SD, n at least 3
# [6] = Dimer, pH 8, ± SD, n at least 3
# [7] = Dimer, pH 10, ± SD, n at least 3
# [8] = Megamer, pH 4, ± SD, n at least 3
# [9] = Monomer, pH 6, ± SD, n at least 3
# [10] = Monomer, pH 8, ± SD, n at least 3
# [11] = Multimer, pH 6, ± SD, n at least 3
# [12] = Multimer, pH 8, ± SD, n at least 3
# [13] = Multimer, pH 10, ± SD, n at least 3
# [14] = Polymer, pH 6, ± SD, n at least 3
# [15] = Polymer, pH 8, ± SD, n at least 3
# [16] = Polymer, pH 10, ± SD, n at least 3
substance,measurement,setting,value
"full-length BclXL: Full-length human BclXL (residues 1-233), N-terminal His-tag, expressed in Escherichia coli",TΔS,"ITC: binding; pH 4, acetate, 25 °C, TΔS=ΔH-ΔG, ± SD, n at least 3",-53.73 ± 4.1 kcal/mol
same,ΔH,"ITC: binding; pH 4, acetate, 25 °C, ± SD, n at least 3",-63.00 ± 4.2 kcal/mol
same,ΔG,"ITC: binding; pH 4, acetate, 25 °C, ΔG=RTlnKd, ± SD, n at least 3",-9.26 ± 0.1 kcal/mol
same,"binding to TOCL/DHPC bicelles, in words",ITC: binding; pH 4-10,only under acidic conditions
same,Mw (weighted-average molar mass),"[1]; Dimer, pH 6, phosphate, 50μM loaded, ± SD, n at least 3",61 ± 3 kD
same,P (population of species),"[1]; Dimer, pH 6",11%
same,Mn (number-average molar mass),[1]; [5],59 ± 2 kD
same,Mw/Mn,[1]; [5],1.02 ± 0.01
same,Rh (weighted-average hydrodynamic radius),[1]; [5],49 ± 4 Å
same,Mw (weighted-average molar mass),"[1]; Dimer, pH 8, Tris, 50μM loaded, ± SD, n at least 3",62 ± 4 kD
same,P (population of species),"[1]; Dimer, pH 8",5%
same,Mn (number-average molar mass),[1]; [6],61 ± 2 kD
same,Mw/Mn,[1]; [6],1.01 ± 0.01
same,Rh (weighted-average hydrodynamic radius),[1]; [6],48 ± 2 Å
same,Mw (weighted-average molar mass),"[1]; Dimer, pH 10, CAPS, 50μM loaded, ± SD, n at least 3",61 ± 3 kD
same,P (population of species),"[1]; Dimer, pH 10",5%
same,Mn (number-average molar mass),[1]; [7],60 ± 3 kD
same,Mw/Mn,[1]; [7],1.02 ± 0.01
same,Rh (weighted-average hydrodynamic radius),[1]; [7],49 ± 3 Å
same,Mw (weighted-average molar mass),"[1]; Megamer, pH 4, acetate, 50μM loaded, ± SD, n at least 3",33805 ± 2821 kD
same,Mn (number-average molar mass),"[1]; Megamer, pH 4, 50μM loaded, 10°C, ± SD, n at least 3",33085 ± 2623 kD
same,P (population of species),"[1]; Megamer, pH 4",100%
same,Mw/Mn,[1]; [8],1.02 ± 0.01
same,Rg (weighted-average radius of gyration),[1]; [8],783 ± 86 Å
same,Rg/Rh,[1]; [8],2.40 ± 0.16
same,Rh (weighted-average hydrodynamic radius),[1]; [8],324 ± 23 Å
same,Mw (weighted-average molar mass),"[1]; Monomer, pH 6, phosphate, 50μM loaded, ± SD, n at least 3",32 ± 2 kD
same,P (population of species),"[1]; Monomer, pH 6",31%
same,Mn (number-average molar mass),[1]; [9],31 ± 2 kD
same,Mw/Mn,[1]; [9],1.01 ± 0.01
same,Rh (weighted-average hydrodynamic radius),[1]; [9],26 ± 1 Å
same,Mw (weighted-average molar mass),"[1]; Monomer, pH 8, Tris, 50μM loaded, ± SD, n at least 3",31 ± 1 kD
same,P (population of species),"[1]; Monomer, pH 8",7%
same,Mn (number-average molar mass),[1]; [10],30 ± 2 kD
same,Mw/Mn,[1]; [10],1.00 ± 0.00
same,Rh (weighted-average hydrodynamic radius),[1]; [10],34 ± 2 Å
same,Mw (weighted-average molar mass),"[1]; Monomer, pH 10, CAPS, 50μM loaded, ± SD, n at least 3",31 ± 2 kD
same,P (population of species),"[1]; Monomer, pH 10",9%
same,Mw (weighted-average molar mass),"[1]; Multimer, pH 6, phosphate, 50μM loaded, ± SD, n at least 3",595 ± 45 kD
same,P (population of species),"[1]; Multimer, pH 6",37%
same,Mn (number-average molar mass),[1]; [11],577 ± 39 kD
same,Mw/Mn,[1]; [11],1.03 ± 0.02
same,Rg (weighted-average radius of gyration),[1]; [11],141 ± 5 Å
same,Rg/Rh,[1]; [11],1.47 ± 0.02
same,Rh (weighted-average hydrodynamic radius),[1]; [11],95 ± 3 Å
same,Mw (weighted-average molar mass),"[1]; Multimer, pH 8, Tris, 50μM loaded, ± SD, n at least 3",364 ± 32 kD
same,P (population of species),"[1]; Multimer, pH 8",51%
same,Mn (number-average molar mass),[1]; [12],325 ± 33 kD
same,Mw/Mn,[1]; [12],1.11 ± 0.01
same,Rg (weighted-average radius of gyration),[1]; [12],98 ± 4 Å
same,Rg/Rh,[1]; [12],1.08 ± 0.02
same,Rh (weighted-average hydrodynamic radius),[1]; [12],90 ± 2 Å
same,Mw (weighted-average molar mass),"[1]; Multimer, pH 10, CAPS, 50μM loaded, ± SD, n at least 3",461 ± 21 kD
same,P (population of species),"[1]; Multimer, pH 10",50%
same,Mn (number-average molar mass),[1]; [13],448 ± 23 kD
same,Mw/Mn,[1]; [13],1.03 ± 0.01
same,Rg (weighted-average radius of gyration),[1]; [13],131 ± 5 Å
same,Rg/Rh,[1]; [13],1.21 ± 0.01
same,Rh (weighted-average hydrodynamic radius),[1]; [13],108 ± 4 Å
same,Mw (weighted-average molar mass),"[1]; Polymer, pH 6, phosphate, 50μM loaded, ± SD, n at least 3",3521 ± 292 kD
same,P (population of species),"[1]; Polymer, pH 6",21%
same,Mn (number-average molar mass),[1]; [14],3101 ± 201 kD
same,Mw/Mn,[1]; [14],1.13 ± 0.03
same,Rg (weighted-average radius of gyration),[1]; [14],230 ± 12 Å
same,Rg/Rh,[1]; [14],1.22 ± 0.02
same,Rh (weighted-average hydrodynamic radius),[1]; [14],187 ± 9 Å
same,Mw (weighted-average molar mass),"[1]; Polymer, pH 8, Tris, 50μM loaded, ± SD, n at least 3",3729 ± 246 kD
same,P (population of species),"[1]; Polymer, pH 8",37%
same,Mn (number-average molar mass),[1]; [15],3226 ± 236 kD
same,Mw/Mn,[1]; [15],1.15 ± 0.02
same,Rg (weighted-average radius of gyration),[1]; [15],218 ± 12 Å
same,Rg/Rh,[1]; [15],1.15 ± 0.03
same,Rh (weighted-average hydrodynamic radius),[1]; [15],188 ± 11 Å
same,Mw (weighted-average molar mass),"[1]; Polymer, pH 10, CAPS, 50μM loaded, ± SD, n at least 3",3189 ± 229 kD
same,P (population of species),"[1]; Polymer, pH 10",36%
same,Mn (number-average molar mass),[1]; [16],3018 ± 212 kD
same,Mw/Mn,[1]; [16],1.06 ± 0.02
same,Rg (weighted-average radius of gyration),[1]; [16],232 ± 13 Å
same,Rg/Rh,[1]; [16],1.14 ± 0.02
same,Rh (weighted-average hydrodynamic radius),[1]; [16],202 ± 7 Å
same,mass of megamer,[1]; acidic conditions (pH 4),"~ 34,000 kD"
same,monomeric units in megadalton oligomer,[1]; acidic conditions (pH 4),more than 1000 monomeric units
same,Mw/Mn,"[1]; megadalton oligomer, pH 4, text",< 1.05
same,Mw/Mn,[1]; monomeric and dimeric forms,< 1.05
same,Rg/Rh,[1]; multimer and polymer,> 1.05
same,mass of monomer,[1]; pH 6 and higher,~ 31 kD
same,melting temperature (no melting transition up to),"[2]; pH 4, 50mM buffer, 3atm",> 120 °C
same,"melting temperature (Tm), first transition","[2]; pH 6, attributed to dissociation of dimer into monomers",around 55 °C
same,"melting temperature (Tm), second transition","[2]; pH 6, attributed to unfolding of monomers",~70 °C
same,"melting temperature (Tm), first transition","[2]; pH 10, dissociation of dimer into monomers",around 60 °C
same,"melting temperature (Tm), second transition","[2]; pH 10, unfolding of monomers",~90 °C
same,intensity of far-UV spectrum,Far-UV CD of BclXL; pH 4-10,steadily increases with increasing pH
same,"far-UV CD band, first",Far-UV CD of BclXL; all pH conditions,around 208 nm
same,"far-UV CD band, second",Far-UV CD of BclXL; all pH conditions,~222 nm
same,ANS emission maximum upon binding to BclXL,[3]; blue-shifted from 515nm in water,around 475 nm
same,ANS fluorescence enhancement,[3]; pH 4,~15 fold
same,ANS fluorescence enhancement,[3]; pH 6,2 fold
same,ANS fluorescence enhancement,[3]; pH 8,about 5 fold
same,ANS fluorescence enhancement,[3]; pH 10,about 5 fold
same,fluorescence quenching by acrylamide vs pH,[4],optimal quenching occurs at pH 6
same,near-UV CD signal,Near-UV CD of BclXL; acidic pH (pH 4),substantially attenuated
same,near-UV CD signal,Near-UV CD of BclXL; alkaline conditions (pH 8 and 10),also attenuated
same,near-UV CD signal,Near-UV CD of BclXL; pH 6,strong near-UV CD signal
